This is an account of results in ChEMBL document CHEMBL1800047, “Design and synthesis of cyclic sulfonamides and sulfamates as new calcium sensing receptor agonists” (Bioorg Med Chem Lett, 2010).

Changes are numbered by the printed parent chain.

Common to all, as to type: functional, cell-based
Assay [1] deals with T1, Extracellular calcium-sensing receptor (Rattus norvegicus) (UniProt P48442).
T1 sequence (whole entry): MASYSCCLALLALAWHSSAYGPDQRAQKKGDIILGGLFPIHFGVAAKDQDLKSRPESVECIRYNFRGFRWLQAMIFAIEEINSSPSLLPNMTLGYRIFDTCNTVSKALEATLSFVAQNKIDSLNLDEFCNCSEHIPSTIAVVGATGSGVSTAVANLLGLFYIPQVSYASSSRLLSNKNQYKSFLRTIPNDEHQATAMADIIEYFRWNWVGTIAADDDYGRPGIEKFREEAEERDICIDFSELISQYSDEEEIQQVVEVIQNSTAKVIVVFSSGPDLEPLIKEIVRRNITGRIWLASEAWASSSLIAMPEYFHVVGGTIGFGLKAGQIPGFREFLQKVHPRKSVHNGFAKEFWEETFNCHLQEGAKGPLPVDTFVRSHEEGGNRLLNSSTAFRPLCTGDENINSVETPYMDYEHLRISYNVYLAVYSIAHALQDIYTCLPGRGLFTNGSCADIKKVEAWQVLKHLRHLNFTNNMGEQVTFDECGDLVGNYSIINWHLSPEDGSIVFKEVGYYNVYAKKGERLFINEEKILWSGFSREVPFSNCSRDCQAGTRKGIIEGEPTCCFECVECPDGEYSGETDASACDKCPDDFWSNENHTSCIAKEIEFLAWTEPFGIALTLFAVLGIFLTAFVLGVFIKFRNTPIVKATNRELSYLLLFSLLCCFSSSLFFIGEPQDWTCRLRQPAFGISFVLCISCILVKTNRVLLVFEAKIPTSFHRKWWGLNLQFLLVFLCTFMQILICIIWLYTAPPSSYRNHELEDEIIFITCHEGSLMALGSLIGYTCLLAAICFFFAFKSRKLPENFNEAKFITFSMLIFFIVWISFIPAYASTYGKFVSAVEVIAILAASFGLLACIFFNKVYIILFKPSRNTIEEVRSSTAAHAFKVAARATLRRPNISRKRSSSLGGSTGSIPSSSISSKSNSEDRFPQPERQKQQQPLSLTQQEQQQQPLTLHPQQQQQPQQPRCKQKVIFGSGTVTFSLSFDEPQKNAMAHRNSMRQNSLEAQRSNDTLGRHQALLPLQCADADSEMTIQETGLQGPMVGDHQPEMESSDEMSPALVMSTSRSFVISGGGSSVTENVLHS
Description: Agonist activity at rat CaSR expressed in CHO cells assessed as increase of calcium-induced inositol phosphate accumulation at 10 uM after 24 hrs by HTRF assay relative to calcium. The method, boiled down: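 CHO cells stably expressing rat brain CaSR are grown in Ham's F-12 (0.3 mM Ca²⁺, 0.6 mM Mg²⁺) and seeded at 4 × 10⁴ cells/well. IP-One HTRF runs 24 h later: 10 min preincubation at 37 °C, then 10 µM compound (from 10 mM DMSO stock) with 3 mM Ca²⁺, 30 min at 37 °C. Values are % of 10 mM Ca²⁺ stimulation, mean with S.E.M.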
Background: TR-FRET usually uses a lanthanide donor and a delayed reading to cut background.

The test system of assay [2] is T2, Extracellular calcium-sensing receptor (Homo sapiens), P41180 [E837A].
T2 sequence (whole entry): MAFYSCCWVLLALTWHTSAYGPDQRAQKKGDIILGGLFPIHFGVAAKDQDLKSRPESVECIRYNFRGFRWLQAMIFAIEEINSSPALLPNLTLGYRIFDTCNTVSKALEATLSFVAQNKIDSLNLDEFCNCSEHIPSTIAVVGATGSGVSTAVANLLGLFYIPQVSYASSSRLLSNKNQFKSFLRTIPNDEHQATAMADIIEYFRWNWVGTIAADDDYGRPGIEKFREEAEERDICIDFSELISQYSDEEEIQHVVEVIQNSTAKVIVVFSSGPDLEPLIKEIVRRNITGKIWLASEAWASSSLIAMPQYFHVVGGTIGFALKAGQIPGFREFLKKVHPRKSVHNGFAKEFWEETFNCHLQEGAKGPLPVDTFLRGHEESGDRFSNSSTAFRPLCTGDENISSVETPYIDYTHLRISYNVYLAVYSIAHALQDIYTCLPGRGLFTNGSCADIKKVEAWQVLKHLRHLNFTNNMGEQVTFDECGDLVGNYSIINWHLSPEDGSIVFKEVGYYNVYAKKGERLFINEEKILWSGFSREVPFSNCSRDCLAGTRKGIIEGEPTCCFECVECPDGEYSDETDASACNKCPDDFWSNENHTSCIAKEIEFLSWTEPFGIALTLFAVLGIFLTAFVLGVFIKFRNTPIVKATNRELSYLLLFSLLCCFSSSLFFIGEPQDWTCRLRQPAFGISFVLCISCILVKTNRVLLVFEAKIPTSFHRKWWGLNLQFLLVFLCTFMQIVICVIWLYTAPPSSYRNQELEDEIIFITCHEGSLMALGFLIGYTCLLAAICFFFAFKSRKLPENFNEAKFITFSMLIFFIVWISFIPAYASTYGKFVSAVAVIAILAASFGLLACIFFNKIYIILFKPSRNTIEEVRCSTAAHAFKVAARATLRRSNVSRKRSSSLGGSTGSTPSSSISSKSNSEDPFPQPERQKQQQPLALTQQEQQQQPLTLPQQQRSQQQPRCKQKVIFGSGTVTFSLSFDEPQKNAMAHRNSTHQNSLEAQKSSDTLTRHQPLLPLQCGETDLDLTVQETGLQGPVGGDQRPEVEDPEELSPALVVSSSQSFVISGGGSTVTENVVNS
Description: Agonist activity at human CaSR E837A mutant expressed in HEK293 cells assessed as increase of calcium-induced inositol phosphate accumulation at 10 uM after 48 hrs by HTRF assay relative to calcium. The method, boiled down: (§1)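 Wild-type or E837A mutant hCaSR (pcDNA3) transiently transfected into HEK293 cells (10⁷ cells, electroporation). Cells are plated on poly-D-lysine and assayed 48 h later. The assay uses a 10 min preincubation at 37 °C, then compound plus 3 mM Ca²⁺ for 30 min at 37 °C. IP-One HTRF read-out is 620/665 nm after 337 nm excitation. Values are % of 10 mM Ca²⁺ response, mean with S.E.M.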

The target of assay [3] is T3, Extracellular calcium-sensing receptor (Homo sapiens) (UniProt P41180).
T3 sequence (whole entry): T2 sequence (whole entry) with A837E, Q1011E
Description: Agonist activity at human CaSR expressed in HEK293 cells assessed as increase of calcium-induced inositol phosphate accumulation at 10 uM after 48 hrs by HTRF assay relative to calcium. The method, boiled down: as §1

In the case of `C[C@@H](NC[C@@H]1NS(=O)(=O)c2ccccc2-c2ccccc21)c1cccc2ccccc12`, the Activity in assay [1] came to 19%.

As to `C[C@@H](NC[C@H]1NS(=O)(=O)c2ccccc2-c2ccccc21)c1cccc2ccccc12`, in assay [1], the Activity was 29%.

For the compound `C[C@@H](NCc1cc2ccccc2[nH]1)c1cccc2ccccc12`, the Activity in assay [2] worked out at 41%; in assay [1], 95%; in assay [3] it was 94%.

As to `C[C@@H](N[C@@H]1CNS(=O)(=O)c2ccccc21)c1cccc2ccccc12`, in assay [1], the Activity was found to be 13%.

For the compound `C[C@@H](N[C@H]1CNS(=O)(=O)c2ccccc21)c1cccc2ccccc12`, the Activity in assay [1] turned out to be 30%.

Take `C[C@@H](NC1CNS(=O)(=O)Oc2ccccc2C1)c1cccc2ccccc12` (single isomer, unassigned; diastereomer 1): the values for the Activity in assay [2], in assay [1] and in assay [3] were 1%, 67% and 67%, respectively.

`C[C@@H](NCC1CCc2ccccc2S(=O)(=O)N1)c1cccc2ccccc12` (single isomer, unassigned; diastereomer 1): the Activity in assay [2] was 3%; in assay [1] it was 75%; in assay [3] it was 70%.

`C[C@@H](NCC1Cc2ccccc2OS(=O)(=O)N1)c1cccc2ccccc12` (single isomer, unassigned; diastereomer 1): the Activity in assay [2] was 51%; in assay [1] it was 85%; in assay [3], 75%.

Turning to `C[C@@H](NCC1Cc2ccccc2S(=O)(=O)N1)c1cccc2ccccc12` (single isomer, unassigned; diastereomer 1), the Activity came out at 22% in assay [2], 71% in assay [1] and 73% in assay [3].

In the case of `C[C@@H](NCC1NS(=O)(=O)c2ccccc21)c1cccc2ccccc12` (single isomer, unassigned; diastereomer 1), the figures for the Activity in assay [2], in assay [1] and in assay [3] were 11%, 57% and 58%, respectively.

As to `C[C@@H](NC1CNS(=O)(=O)Oc2ccccc2C1)c1cccc2ccccc12` (single isomer, unassigned; diastereomer 2), the Activity in assay [2] is 1%; in assay [1] it was 17%; in assay [3], 2%.

For `C[C@@H](NCC1CCc2ccccc2S(=O)(=O)N1)c1cccc2ccccc12` (single isomer, unassigned; diastereomer 2), the Activity was determined as 1% in assay [2], 37% in assay [1] and 40% in assay [3].

In the case of `C[C@@H](NCC1Cc2ccccc2OS(=O)(=O)N1)c1cccc2ccccc12` (single isomer, unassigned; diastereomer 2), the results for the Activity in assay [2], in assay [1] and in assay [3] were 27%, 76% and 65%, respectively.

On to `C[C@@H](NCC1Cc2ccccc2S(=O)(=O)N1)c1cccc2ccccc12` (single isomer, unassigned; diastereomer 2), for which the Activity is 10% in assay [2], 69% in assay [1] and 64% in assay [3].

On to `C[C@@H](NCC1NS(=O)(=O)c2ccccc21)c1cccc2ccccc12` (single isomer, unassigned; diastereomer 2), for which the Activity stood at 11% in assay [2], 39% in assay [1] and 51% in assay [3].
